High-throughput results (PubChem BioAssay)
Compounds with a hit are over-represented: about 0.58% of the library has one in this group of screens.
Cneo AK release: causes C. neoformans cell lysis; adenylate kinase release luminescence, 4 h; normalised: neutral wells 0, clomiphene wells 100; lysis activity, % at 15 µM; actives 0.2% (n = 360,000); AID 651654;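 active = mean lysis activity across replicates of at least 80%, whatever share of replicates individually reach that level; inactive = mean lysis activity below 80%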
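Material – log-phase Cryptococcus neoformans yeast cells · Input – 5 × 10^6 yeast cells/mL · Medium – fresh YPD growth medium · Doses – single compound concentration per well · Timing – static 4 h at 37 °C with compound, 1 h detection · Detection – adenylate kinase release luminescence · Read-out – signal increase indicating cell lysis · Control set – Clomiphene as positive lysis control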
PvdQ inh: blocks Pseudomonas aeruginosa PvdQ acylase activity; purified PvdQ acylase, fluorescence plate reader; inhibition, % at 10 µM; actives 0.063% (n = 340,000); in the data active = inhibition above about 30%, passing the limit was not always enough; inconclusive = no clear call, values can overlap the other calls;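 note: 0% = vehicle neutral wells and 100% = reference inhibitor wells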
miR122 inh: blocks miR-122 activity in Huh7 sensor cells; Huh7 miR-122 Renilla luciferase sensor, 48 h; neutral wells = 0, positive control = 100; activation (reporter increase), % at 12.5 µM; actives 0.3% (n = 340,000); AID 602342;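 active = mean replicate activation score at least 90 and every replicate individually at or above 90; inconclusive = only one of the two criteria met; inactive = neither criterion met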;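 note: higher luciferase means less miR-122 activity so hits act as miR-122 inhibitors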
ERp5 inh: ERp5 (human) disulfide isomerase inhibition; Q15084; ERp5 insulin aggregation, absorbance 650 nm, 90 min; inhibition, % at 9.99 µM; actives 0.05% (n = 350,000);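 active = mean replicate inhibition above about 25%, with every replicate also reaching it, limit read from the data, passing the limit was not always enough; inconclusive = only one of those two criteria met; inactive = neither criterion met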
PDI turbidity: PDI (human) enzyme inhibition | P07237 | PDI insulin aggregation turbidity, A650, 90 min | inhibition, % at 10 µM | actives 0.052% (n = 350,000) | AID 588391;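 active = mean inhibition across replicates of 30% or more, whatever share of single replicates reach that level; inconclusive = mean inhibition below 30% while every single replicate reaches 30%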
Target sequence (P07237 whole entry, looked up): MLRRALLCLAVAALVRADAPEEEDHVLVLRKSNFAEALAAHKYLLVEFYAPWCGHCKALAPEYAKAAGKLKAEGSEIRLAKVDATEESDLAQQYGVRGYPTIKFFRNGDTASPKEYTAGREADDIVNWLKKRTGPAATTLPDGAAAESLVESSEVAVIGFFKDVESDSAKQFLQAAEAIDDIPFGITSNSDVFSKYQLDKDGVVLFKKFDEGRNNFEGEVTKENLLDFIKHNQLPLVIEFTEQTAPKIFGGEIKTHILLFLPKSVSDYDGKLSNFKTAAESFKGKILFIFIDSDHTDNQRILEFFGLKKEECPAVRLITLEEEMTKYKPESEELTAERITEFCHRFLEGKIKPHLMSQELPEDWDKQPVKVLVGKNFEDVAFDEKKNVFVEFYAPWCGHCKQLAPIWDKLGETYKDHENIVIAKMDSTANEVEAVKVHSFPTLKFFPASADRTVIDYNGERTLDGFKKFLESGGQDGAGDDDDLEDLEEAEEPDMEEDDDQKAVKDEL
PglD inh: inhibitors of Campylobacter jejuni PglD acetyltransferase. purified PglD enzyme, DTNB colorimetric CoA detection. inhibition, % at 12.5 µM. actives 0.098% (n = 360,000). AID 602405; in the data active = inhibition above about 16%, passing the limit was not always enough; inconclusive = no clear call, values can overlap the other calls
PglD confirm: confirmation of Campylobacter jejuni PglD acetyltransferase inhibitors. shares compounds with PglD inh. Purified C. jejuni PglD, DTNB absorbance 412 nm. inhibition, % at 20 µM. 320 tested, under 10 active;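 active = mean inhibition across replicates of at least 20% with every single replicate also at 20% or more; inconclusive = mean inhibition at least 20% but some replicate falls below 20%; inactive = mean inhibition under 20% and not all replicates reach it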;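 note: initial rate of CoA release by acetyl transfer from AcCoA to the UDP-4-amino sugar; 0% = median of neutral control wells and 100% = median of positive control wells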
* marks the source's active call; other numbers are inactive results; ? = inconclusive; . = no result shown; [ ] = dose if it differs, or a comment.

SMILES | Cneo AK release | PvdQ inh | miR122 inh | ERp5 inh | PDI turbidity | PglD inh | PglD confirm
COc1ccc(S(=O)(=O)N2CC[C@@H]3[C@H](CO)Nc4ccc(C#Cc5cccnc5)cc4[C@@H]32)cc1 | -5.4 | . | 17.8[16.7 µM] | -3.3 | . | -1.6 | .
O=C(COC(=O)c1cccc(F)c1)Nc1cccc(S(=O)(=O)N2CCCCC2)c1 | -0.4 | . | -0.4 | -4.6 | -0.6 | 22.3* | -1.5
COc1cccc(C2CC(c3ccc(Cl)cc3)n3nc(N)nc3N2)c1 (configuration not stated) | 0.7 | 6.7 | -2.7 | -1.2 | . | 26.1* | 4.5
CCc1ccc(N=C2NC(=O)/C(=C/c3cc(Br)c(OCC(=O)O)c(OC)c3)S2)cc1 | -1.3 | -0.4 | -11.8 | 7.9 | ? | 26.6* | 20.0*
O=C(c1ccccc1[N+](=O)[O-])N1CC2C3C=CC(C3)C2C1 (configuration not stated) | 9.6 | -12.1 | 3.8 | -8.7 | -11.8 | -3.7 | .
CCC(=O)N[C@@H]1C=C[C@@H](CC(=O)NCc2ccccc2OC)O[C@H]1CO | 67.3 | . | . | -3.4 | . | 5.7 | .
CNC[C@H]1OCCCC[C@@H](C)Oc2ccc(NS(=O)(=O)c3ccccc3)cc2C(=O)N([C@@H](C)CO)C[C@H]1C | -0.1 | . | 4.3[16.7 µM] | 3.4 | . | -2.9 | .
COc1ccc(-c2cnnc(N/N=C/c3ccc(O)c(OC)c3)n2)cc1 | 0.6 | 7.2 | -3.2 | . | 8.2 | 26.1* | 5.6
COCC(=O)N1CC2(CCN(Cc3cccnc3)CC2)c2c(n(C)c3cc(OC)ccc23)[C@H]1CO | . | . | . | 1.3 | . | . | .
CC1=C(C(=O)OCc2ccccc2)C(/C=C/c2ccccc2)NC(=S)N1 (configuration not stated) | 3.2 | 10.7 | -14.4 | . | -5.7 | 21.3* | -1.3
O=C1NC2(CCCCCC2)C(=O)N1Cc1cccc([N+](=O)[O-])c1 | -5.5 | -2.4 | -12.6 | 3.8 | -2.4 | 20.2* | -0.1
COC(=O)c1ccc(C2C(Oc3ccc(OC)cc3)C(=O)N2CCc2ccc(OC)c(OC)c2)cc1 (configuration not stated) | -0.1 | -7.3 | 11.0 | . | -1.2 | 34.6* | -11.9
COc1ccc(C(C(=O)NCC2CCCO2)N(C(=O)CNC(=O)c2ccco2)c2ccc(C)c(C)c2)cc1OC (configuration not stated) | -0.7 | -16.0 | -3.7 | 0.8 | 9.0 | 22.0* | -3.6
COc1ccc(C)cc1NS(=O)(=O)c1cc(C)ccc1C | . | 8.2 | 87.5 | . | -6.2 | . | .
O=C(NCCN1CCNCC1)c1ccccc1O | -0.3 | . | -8.0 | -0.7 | 1.2 | -6.9 | .
COc1ccc(S(=O)(=O)N2CCCCC2)cc1NC(=S)Nc1ccccc1 | 1.0 | 0.3 | 2.2 | . | 6.0 | 22.8* | -2.5
O=S(=O)(Nc1ccc(Cl)cc1)c1cccc2nsnc12 | -6.3 | -5.8 | 120.5* | -0.6 | 0.4 | 21.0* | -4.8
Cc1ccc(OCC(=O)N(C)CCc2ccccn2)cc1 | 0.1 | -8.2 | -1.4 | 7.9 | 7.1 | 23.9* | -0.7
CN1C(=O)N[C@@H]2c3ccccc3O[C@@]1(C)[C@@H]2COC(=O)c1ccc([N+](=O)[O-])cc1 | -2.3 | . | . | -1.1 | . | . | .
O=C(C1CC1)N1CCCCN2[C@H](C1)[C@@H](c1ccc(C#CC3CC3)cc1)[C@@H]2CO | 0.1 | . | 19.4[16.7 µM] | -1.9 | . | 3.0 | .
N#C/C(=C\c1ccccn1)c1nc2ccccc2s1 | -2.2 | -2.1 | 5.6 | 0.1 | -3.4 | -2.9 | .
COc1ccc(CC(=O)NC(=S)NNC(=O)COc2c(C)cccc2C)cc1 | 1.6 | 1.3 | -2.7 | . | 2.9 | 23.0* | -4.3
CCOC(=O)N1CCN(C(=O)CN(c2cccc(C)c2)S(=O)(=O)c2ccc(C)cc2)CC1 | -1.4 | 0.9 | -0.3 | . | -1.3 | 6.3 | .
C[C@@H]1CN([C@@H](C)CO)S(=O)(=O)c2ccc(C#Cc3cccc(F)c3)cc2O[C@@H]1CN(C)C(=O)NC1CCCCC1 | . | . | 6.9[16.7 µM] | . | . | . | .
COCC#Cc1cnc2c(c1)C(=O)N([C@H](C)CO)C[C@H](C)[C@@H](CN(C)C(=O)Nc1ccc(OC)cc1)O2 | -1.2 | . | -2.9[16.7 µM] | 2.2 | . | 1.4 | .
SMILES | Cneo AK release | PvdQ inh | miR122 inh | ERp5 inh | PDI turbidity | PglD inh | PglD confirm
O=C(Nc1ccc(F)cc1)N1C[C@@H]2[C@H](c3ccccc31)[C@@H](CO)N2Cc1ccccc1 | -1.6 | . | -10.0[16.7 µM] | -1.5 | . | -3.0 | .
O=C(Nc1nc2ccc(Br)cc2s1)c1ccco1 | -2.7 | -6.7 | 3.8 | -2.8 | -1.0 | -0.5 | .
COc1ccc(S(=O)(=O)N(C)C[C@H]2Oc3ccc(NC(=O)Cn4cnnn4)cc3CC(=O)N([C@@H](C)CO)C[C@H]2C)cc1 | 1.3 | . | -0.2[16.7 µM] | 4.2 | . | -3.0 | .
NC1=NC2(CCCCC2)N=C(Nc2ccc(F)cc2F)N1 | 70.3 | -14.8 | -2.6 | . | -1.9 | 8.7 | .
CC1CCCN(S(=O)(=O)c2ccc(Cl)s2)C1 (configuration not stated) | -4.7 | -15.3 | -0.9 | 4.3 | -3.8 | 25.8* | 11.8
CCn1c(=O)cc(SCC(=O)N2CCN(c3ccccc3OC)CC2)c2ccccc21 | 0.6 | -14.4 | -4.0 | . | 5.8 | 32.9* | ?
COc1ccc(/C(C)=N/Nc2ccc(C(=O)O)cc2)cc1OC | 0.7 | -1.4 | 50.9 | . | 5.3 | 57.9* | 0.0
COc1ccccc1C#Cc1ccc2c(c1)[C@H]1[C@H](CCN1S(=O)(=O)c1cccc(C)c1)[C@H](CO)N2 | . | . | . | -0.5 | . | . | .
S=C(NCc1ccncc1)NC1CCCCC1 | 2.4 | -8.9 | 0.3 | 7.5 | 8.1 | 27.4* | 1.4
CO[C@H]1CN(C)C(=O)c2ccc(NC(=O)CC(F)(F)F)cc2OC[C@@H](C)N(S(=O)(=O)c2cn(C)cn2)C[C@@H]1C | -1.9 | . | . | -2.6 | . | -0.9 | .
CCCC/C(O)=C1\C(=O)CCCC1=NCCc1c(C)[nH]c2ccc(OC)cc12 | 3.4 | 13.1 | 0.6 | -2.9 | 3.1 | 20.5* | -3.2
CC(=O)Nc1nc2ccc(S(=O)(=O)N3CCCC3)cc2s1 | -1.0 | -1.9 | -4.1 | -6.2 | 2.5 | -0.4 | .
COc1ccc(N2CCN(/C(=N\S(=O)(=O)c3ccccc3)Nc3nc(C)cc(C)n3)CC2)cc1 | 0.0 | 9.4 | -1.4 | . | -0.7 | 25.6* | -5.4
Cc1nn(Cc2ccccc2)c(Cl)c1/C=N/NC(=O)c1cccnc1 | -0.6 | 0.8 | -4.5 | 2.3 | 6.5 | 24.7* | -2.6
O=C(C[C@@H]1C=C[C@H](NC(=O)Nc2ccc(C(F)(F)F)cc2)[C@@H](CO)O1)NCc1ccccn1 | 20.3 | . | . | 1.8 | . | -1.3 | .
